Active and inactive are the calls of the source. No cut-off for these calls is given here.
Columns and labels:
[1] = target: T1, Prostaglandin G/H synthase 2 (Homo sapiens) (UniProt P35354); assay: Inhibition of human COX2 using arachidonic acid as substrate assessed as formation of TMPD at 50 uM incubated for 5 mins prior to substrate addition measured after 5 mins by spectrophotometry
T1 sequence (whole entry): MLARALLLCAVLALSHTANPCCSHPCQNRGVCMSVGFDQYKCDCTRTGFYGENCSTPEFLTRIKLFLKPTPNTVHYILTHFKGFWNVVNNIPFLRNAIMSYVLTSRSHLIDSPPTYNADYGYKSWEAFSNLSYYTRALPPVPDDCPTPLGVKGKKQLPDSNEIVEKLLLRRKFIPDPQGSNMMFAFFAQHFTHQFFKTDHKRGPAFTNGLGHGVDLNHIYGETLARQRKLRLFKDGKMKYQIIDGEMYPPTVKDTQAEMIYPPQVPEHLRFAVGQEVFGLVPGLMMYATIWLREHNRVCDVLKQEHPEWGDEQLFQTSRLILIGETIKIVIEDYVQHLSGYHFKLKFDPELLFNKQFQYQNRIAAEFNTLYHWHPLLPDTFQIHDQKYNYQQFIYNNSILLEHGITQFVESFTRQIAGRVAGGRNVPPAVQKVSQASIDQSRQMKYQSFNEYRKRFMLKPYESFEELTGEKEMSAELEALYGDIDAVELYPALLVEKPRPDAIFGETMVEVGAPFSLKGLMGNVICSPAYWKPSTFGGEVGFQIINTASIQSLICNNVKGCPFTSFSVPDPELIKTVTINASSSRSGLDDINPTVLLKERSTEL
Procedure, shortened: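 Human recombinant COX-2 (1:1000) in 0.1 M Tris pH 8.0 with hematin, pre-incubated 5 min at room temperature with 50 μM compound. TMPD and arachidonic acid then added and incubated 5 min at room temperature. Oxidized TMPD read at 550 nm. Controls: DMSO (100%) and no arachidonic acid. Triplicate, mean ± SD.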

[2] = target: T2, Polyunsaturated fatty acid 5-lipoxygenase (Homo sapiens) (UniProt P09917); assay: Inhibition of human 5-LOX using lionleic acid as substrate assessed as formation of 13-HPOD at 50 uM incubated for 10 mins prior to substrate addition measured after 10 secs by UV absorbance assay
T2 sequence (whole entry): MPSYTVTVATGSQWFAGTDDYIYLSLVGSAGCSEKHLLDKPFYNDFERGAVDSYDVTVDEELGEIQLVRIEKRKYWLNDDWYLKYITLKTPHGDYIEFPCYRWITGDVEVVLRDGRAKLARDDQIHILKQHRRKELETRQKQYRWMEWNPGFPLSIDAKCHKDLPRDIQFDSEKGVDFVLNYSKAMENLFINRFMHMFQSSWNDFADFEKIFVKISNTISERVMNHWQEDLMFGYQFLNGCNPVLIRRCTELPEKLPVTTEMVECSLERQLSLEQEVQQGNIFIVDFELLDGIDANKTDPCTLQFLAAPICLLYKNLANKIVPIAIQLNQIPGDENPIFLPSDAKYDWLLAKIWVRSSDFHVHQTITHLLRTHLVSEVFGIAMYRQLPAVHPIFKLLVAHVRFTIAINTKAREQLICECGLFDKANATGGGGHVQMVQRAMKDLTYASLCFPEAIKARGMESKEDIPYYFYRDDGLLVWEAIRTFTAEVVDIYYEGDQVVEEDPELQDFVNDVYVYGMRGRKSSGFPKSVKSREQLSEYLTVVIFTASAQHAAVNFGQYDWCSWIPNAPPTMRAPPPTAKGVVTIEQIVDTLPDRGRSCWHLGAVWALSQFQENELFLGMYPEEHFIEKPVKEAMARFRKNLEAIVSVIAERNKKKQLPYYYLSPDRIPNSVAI
Procedure, shortened: (§1)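 Recombinant human 5-LOX (1:4000 dilution) in 50 mM Tris pH 7.5 with 2 mM EDTA, 2 mM CaCl2 and ATP, pre-incubated 10 min at room temperature with 50 μM compound (DMSO stock diluted in buffer). Linoleic acid (100 μM final) then added. Conjugated-diene HPOD formation read at 234 nm over 20 min, starting after 10 s mixing. Activity given relative to DMSO control (100%) and no-enzyme blank (0%). Triplicate.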

[3] = target: T2, Polyunsaturated fatty acid 5-lipoxygenase (Homo sapiens); assay: Binding affinity to human 5-LOX using linoleic acid as substrate by Lineweaver-Burk plot analysis
[4] = target: T2, Polyunsaturated fatty acid 5-lipoxygenase (Homo sapiens); assay: Activation of human 5-LOX using lionleic acid as substrate assessed as formation of 13-HPOD at 50 uM incubated for 10 mins prior to substrate addition measured after 10 secs by UV absorbance assay; procedure, shortened: as §1
[5] = target: T2, Polyunsaturated fatty acid 5-lipoxygenase (Homo sapiens); assay: Binding affinity to human 5-LOX-linoleic acid complex at <10 uM by Lineweaver-Burk plot analysis relative to human 5-LOX
[6] = target: T2, Polyunsaturated fatty acid 5-lipoxygenase (Homo sapiens); assay: Non-essential mixed type activation of human 5-LOX assessed as decrease in Km (app) at 12.5 to 25 uM by Michaelis-Menten/ Lineweaver-Burk plot analysis in presence of lonoleic acid
Procedure, shortened: (§2)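 Human 5-LOX, conjugated diene read at 234 nm (ε = 25000 M−1cm−1). ATP fixed at 100 μM, linoleic acid varied over 37.5–300 μM, activator at 0, 12.5 or 25 μM. Km(app) and Vmax(app) taken from Michaelis-Menten and Lineweaver-Burk plots. Triplicate, mean ± SD.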

[7] = target: T2, Polyunsaturated fatty acid 5-lipoxygenase (Homo sapiens); assay: Non-competitive activation of human 5-LOX using linoleic acid as substrate assessed as increase in Vmax (app) at 12.5 to 25 uM by Michaelis-Menten equation analysis in presence of ATP
Procedure, shortened: (§3)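 Human 5-LOX, UV assay at 234 nm as in screening. Initial velocities measured with ATP varied over 12.5–200 μM, linoleic acid fixed at 100 μM, and activator at 0, 12.5 or 25 μM. Vmax(app) and Km(app) obtained from Michaelis-Menten and Lineweaver-Burk plots. Triplicate.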

[8] = target: T2, Polyunsaturated fatty acid 5-lipoxygenase (Homo sapiens); assay: Binding affinity to human 5-LOX-linoleic acid complex by Lineweaver-Burk plot analysis
[9] = target: T2, Polyunsaturated fatty acid 5-lipoxygenase (Homo sapiens); assay: Non-essential mixed type activation of human 5-LOX assessed as increase in Vmax (app) at 12.5 to 25 uM by Michaelis-Menten/ Lineweaver-Burk plot analysis in presence of linoleic acid; procedure, shortened: as §2
[10] = target: T2, Polyunsaturated fatty acid 5-lipoxygenase (Homo sapiens); assay: Activation of human 5-LOX using lionleic acid as substrate assessed as formation of 13-HPOD incubated for 10 mins prior to substrate addition measured after 10 secs by UV absorbance assay; procedure, shortened: as §1
[11] = target: T2, Polyunsaturated fatty acid 5-lipoxygenase (Homo sapiens); assay: Non-competitive activation of human 5-LOX using linoleic acid as substrate assessed as increase in Vmax (app) at 12.5 to 25 uM by Lineweaver-Burk plot analysis in presence of ATP; procedure, shortened: as §3
[12] = target: T2, Polyunsaturated fatty acid 5-lipoxygenase (Homo sapiens); assay: Modulation of human 5-LOX using arachidonic acid as substrate at 50 uM
Procedure, shortened: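 Human 5-LOX in Tris pH 7.5 buffer with EDTA and CaCl2, pre-incubated 10 min with 50 μM compound. Substrate was arachidonic acid, 100 μM final. Residual activity measured by UV absorbance of conjugated diene product, relative to an uninhibited control.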

[13] = target: T2, Polyunsaturated fatty acid 5-lipoxygenase (Homo sapiens); assay: Modulation of human 5-LOX using linoleic acid as substrate at 50 uM; procedure, shortened: as §1
[14] = Critical micelle concentration of the compound in 50 mM Tris buffer containing 2 mM EDTA, 2 mM CaCl2 at pH 7.5 at 19 degC; assay type: ADME
Procedure, shortened: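 Surface tension measured across a range of compound concentrations in the 5-LOX assay buffer at room temperature (19 °C) and plotted against log concentration. The CMC was read from this plot.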

[15] = Critical micelle concentration of the compound in 50 mM Tris buffer with 2 mM EDTA and 2 mM CaCl2 at pH 7.5 at 19 degC
[16] = target: T3, Polyunsaturated fatty acid 5-lipoxygenase (Homo sapiens, UniProt P09917); assay: Binding affinity to human 5-LOX using linoleic acid as substrate
T3 sequence (P09917 whole entry): T2 sequence (whole entry)
Procedure, shortened: (§4)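 Human 5-LOX in 50 mM Tris pH 7.5 with 2 mM EDTA and 2 mM CaCl2, pre-incubated 10 min at room temperature with the modulator at fixed 0–50 μM. Linoleic acid was varied 37.5–300 μM with ATP at 100 μM. Initial rates came from the 234 nm diene absorbance, in triplicate. Dissociation constants for free and substrate-bound enzyme were derived by Lineweaver-Burk slope/intercept re-plots.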

[17] = target: T3, Polyunsaturated fatty acid 5-lipoxygenase; assay: Binding affinity to human 5-LOX-linoleic acid complex; procedure, shortened: as §4

inhibition [1] | inhibition [2] | Structure (SMILES) | further results
< 50% | Active | CCCCCCCCCCCCCCCc1cccc(O)c1C(=O)O | –
< 50% | inactive | CCCCCCCOc1ccc(COc2cccc(O)c2C(=O)O)cc1 | –
< 50% | inactive | CCCCCCCCCOc1ccc(COc2cccc(O)c2C(=O)O)cc1 | –
< 50% | – | CCCCCCCCCOc1cccc(COc2cccc(O)c2C(=O)O)c1 | –
< 50% | – | CCCCCCCOc1cccc(COc2cccc(O)c2C(=O)O)c1 | –
< 50% | Active | CCCCCCCCCCc1cccc(O)c1C(=O)O | –
< 50% | – | CCCCCCCCCOc1cccc(O)c1C(=O)O | –
< 50% | – | CCCCCCCCCCCCCCOc1cccc(O)c1C(=O)O | –
< 50% | Active | CCCCCCCCCCCCCCCc1cc(O)cc(O)c1C(=O)O | –

The next lines start with the compound.

Structure (SMILES) | inhibition [1] | inhibition [2] | further results
CCCCCOc1ccc(COc2cccc(O)c2C(=O)[O-])cc1.[K+] | < 50% | – | Ka [3]: 8.65 µM; Activity [4]: Active; fold change (FC) [5]: 50; Activity [6]: Active; Activity [7]: Active; Ka [8]: 380 nM; Activity [9]: Active; Activity [10]: Dose-dependent effect; Activity [11]: Active; Activity [12]: inactive; Activity [13]: Active; CMC [14]: 628 µM
Oc1ccccc1-c1nc2ccccc2o1 | 50% | inactive | –
CCCCC/C=C\C/C=C\CCCCCCCC(=O)O [LINOLEIC ACID] | – | – | CMC [15]: 185 µM
CCCCCc1cccc(O)c1C(=O)O | < 50% | Active | –
CCCCCCCCCCc1ccc(CCc2cc(O)cc(O)c2C(=O)O)cc1 | < 50% | – | –
CC(C)CCCC(C)CCOc1ccc(COc2cccc(O)c2C(=O)[O-])cc1.[K+] (configuration not stated) | < 50% | 50% | Ki [16]: 70.3 µM; Activity [12]: inactive; Activity [13]: Active; Ki [17]: 140 µM; CMC [14]: 395 µM
CCCCCCCc1ccc(CCc2cc(O)cc(O)c2C(=O)O)cc1 | < 50% | – | –
CCCCCCCc1ccc(CCc2cccc(O)c2C(=O)O)cc1 | < 50% | – | –

Source: ChEMBL document CHEMBL3091418, “Discovery of a novel activator of 5-lipoxygenase from an anacardic acid derived compound collection” (Bioorg Med Chem, 2013)
